The values that follow come from ChEMBL document CHEMBL4190328, “Design, Synthesis, and Biological Evaluation of Tetrahydroisoquinoline-Based Histone Deacetylase 8 Selective Inhibitors” (ACS Med Chem Lett, 2017).

The target in one experiment is Histone deacetylase 1 (Homo sapiens, UniProt Q13547). Description: Inhibition of recombinant full-length human C-terminal FLAG-His-tagged HDAC1 expressed in baculovirus infected Sf9 insect cells using Boc-L-Lys(Ac)-AMC as substrate preincubated for 5 mins followed by substrate addition measured after 35 mins by fluorescence assay.
Chain of Histone deacetylase 1 (Q13547 whole entry): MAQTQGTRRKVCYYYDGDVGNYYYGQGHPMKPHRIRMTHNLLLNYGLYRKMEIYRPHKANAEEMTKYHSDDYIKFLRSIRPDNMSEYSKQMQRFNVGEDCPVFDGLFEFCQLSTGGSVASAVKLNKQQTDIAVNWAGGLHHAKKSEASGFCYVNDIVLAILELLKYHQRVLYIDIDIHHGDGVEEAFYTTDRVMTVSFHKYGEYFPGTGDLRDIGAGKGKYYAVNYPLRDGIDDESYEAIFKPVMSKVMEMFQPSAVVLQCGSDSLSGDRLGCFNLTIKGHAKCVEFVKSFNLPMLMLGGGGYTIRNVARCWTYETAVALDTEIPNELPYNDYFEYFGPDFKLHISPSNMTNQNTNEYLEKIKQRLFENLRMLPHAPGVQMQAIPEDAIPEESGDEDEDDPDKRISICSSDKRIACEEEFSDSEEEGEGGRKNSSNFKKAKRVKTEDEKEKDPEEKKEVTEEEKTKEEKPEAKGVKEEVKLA
In a further experiment the target is Histone deacetylase 2 (Homo sapiens, UniProt Q92769). Description: Inhibition of recombinant human full-length C-terminal His-tagged HDAC2 expressed in baculovirus infected Sf9 insect cells using Boc-L-Lys(Ac)-AMC as substrate preincubated for 5 mins followed by substrate addition measured after 35 mins by fluorescence assay.
Chain of Histone deacetylase 2 (Q92769 whole entry, the tested form may be a part): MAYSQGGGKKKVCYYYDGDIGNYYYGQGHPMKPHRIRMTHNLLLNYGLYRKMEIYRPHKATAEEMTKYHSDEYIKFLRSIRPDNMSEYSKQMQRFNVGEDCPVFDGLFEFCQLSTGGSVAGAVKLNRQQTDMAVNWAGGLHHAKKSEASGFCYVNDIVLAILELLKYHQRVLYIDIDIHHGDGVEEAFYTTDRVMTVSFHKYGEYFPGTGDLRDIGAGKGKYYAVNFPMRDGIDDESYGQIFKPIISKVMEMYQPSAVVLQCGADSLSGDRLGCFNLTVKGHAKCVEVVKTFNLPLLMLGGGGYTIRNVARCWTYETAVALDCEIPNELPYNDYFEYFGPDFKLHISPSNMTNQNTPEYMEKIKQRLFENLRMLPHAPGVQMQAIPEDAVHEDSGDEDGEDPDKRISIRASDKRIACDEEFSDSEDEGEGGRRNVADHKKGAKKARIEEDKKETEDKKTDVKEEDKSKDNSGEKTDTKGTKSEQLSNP
Experiment [1] deals with Histone deacetylase 3/Nuclear receptor corepressor 2 (HDAC3/NCoR2) (Homo sapiens, UniProt O15379). Description: Inhibition of recombinant human full-length C-terminal His-tagged HDAC3 (395 to 489 residues)/human NCOR2 expressed in baculovirus infected Sf9 insect cells using Boc-L-Lys(Ac)-AMC as substrate pretreated for 5 mins followed by substrate addition measured after 35 mins by fluorescence assay.
Chain of Histone deacetylase 3/Nuclear receptor corepressor 2 (HDAC3/NCoR2) (O15379 whole entry, the tested form may be a part): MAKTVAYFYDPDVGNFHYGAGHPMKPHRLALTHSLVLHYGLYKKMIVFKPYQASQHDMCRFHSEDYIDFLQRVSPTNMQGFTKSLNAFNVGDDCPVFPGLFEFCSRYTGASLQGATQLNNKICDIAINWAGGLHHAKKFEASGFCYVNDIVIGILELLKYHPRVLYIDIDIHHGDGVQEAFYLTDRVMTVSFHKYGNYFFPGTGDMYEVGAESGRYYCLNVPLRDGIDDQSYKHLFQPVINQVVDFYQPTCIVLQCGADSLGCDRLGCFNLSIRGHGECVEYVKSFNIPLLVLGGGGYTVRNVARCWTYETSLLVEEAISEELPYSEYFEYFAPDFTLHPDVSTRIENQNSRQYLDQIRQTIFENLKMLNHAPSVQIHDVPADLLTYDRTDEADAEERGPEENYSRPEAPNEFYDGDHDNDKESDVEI
Chain of Histone deacetylase 3/Nuclear receptor corepressor 2 (HDAC3/NCoR2) (Q9Y618 whole entry, further chain, the tested form may be a part): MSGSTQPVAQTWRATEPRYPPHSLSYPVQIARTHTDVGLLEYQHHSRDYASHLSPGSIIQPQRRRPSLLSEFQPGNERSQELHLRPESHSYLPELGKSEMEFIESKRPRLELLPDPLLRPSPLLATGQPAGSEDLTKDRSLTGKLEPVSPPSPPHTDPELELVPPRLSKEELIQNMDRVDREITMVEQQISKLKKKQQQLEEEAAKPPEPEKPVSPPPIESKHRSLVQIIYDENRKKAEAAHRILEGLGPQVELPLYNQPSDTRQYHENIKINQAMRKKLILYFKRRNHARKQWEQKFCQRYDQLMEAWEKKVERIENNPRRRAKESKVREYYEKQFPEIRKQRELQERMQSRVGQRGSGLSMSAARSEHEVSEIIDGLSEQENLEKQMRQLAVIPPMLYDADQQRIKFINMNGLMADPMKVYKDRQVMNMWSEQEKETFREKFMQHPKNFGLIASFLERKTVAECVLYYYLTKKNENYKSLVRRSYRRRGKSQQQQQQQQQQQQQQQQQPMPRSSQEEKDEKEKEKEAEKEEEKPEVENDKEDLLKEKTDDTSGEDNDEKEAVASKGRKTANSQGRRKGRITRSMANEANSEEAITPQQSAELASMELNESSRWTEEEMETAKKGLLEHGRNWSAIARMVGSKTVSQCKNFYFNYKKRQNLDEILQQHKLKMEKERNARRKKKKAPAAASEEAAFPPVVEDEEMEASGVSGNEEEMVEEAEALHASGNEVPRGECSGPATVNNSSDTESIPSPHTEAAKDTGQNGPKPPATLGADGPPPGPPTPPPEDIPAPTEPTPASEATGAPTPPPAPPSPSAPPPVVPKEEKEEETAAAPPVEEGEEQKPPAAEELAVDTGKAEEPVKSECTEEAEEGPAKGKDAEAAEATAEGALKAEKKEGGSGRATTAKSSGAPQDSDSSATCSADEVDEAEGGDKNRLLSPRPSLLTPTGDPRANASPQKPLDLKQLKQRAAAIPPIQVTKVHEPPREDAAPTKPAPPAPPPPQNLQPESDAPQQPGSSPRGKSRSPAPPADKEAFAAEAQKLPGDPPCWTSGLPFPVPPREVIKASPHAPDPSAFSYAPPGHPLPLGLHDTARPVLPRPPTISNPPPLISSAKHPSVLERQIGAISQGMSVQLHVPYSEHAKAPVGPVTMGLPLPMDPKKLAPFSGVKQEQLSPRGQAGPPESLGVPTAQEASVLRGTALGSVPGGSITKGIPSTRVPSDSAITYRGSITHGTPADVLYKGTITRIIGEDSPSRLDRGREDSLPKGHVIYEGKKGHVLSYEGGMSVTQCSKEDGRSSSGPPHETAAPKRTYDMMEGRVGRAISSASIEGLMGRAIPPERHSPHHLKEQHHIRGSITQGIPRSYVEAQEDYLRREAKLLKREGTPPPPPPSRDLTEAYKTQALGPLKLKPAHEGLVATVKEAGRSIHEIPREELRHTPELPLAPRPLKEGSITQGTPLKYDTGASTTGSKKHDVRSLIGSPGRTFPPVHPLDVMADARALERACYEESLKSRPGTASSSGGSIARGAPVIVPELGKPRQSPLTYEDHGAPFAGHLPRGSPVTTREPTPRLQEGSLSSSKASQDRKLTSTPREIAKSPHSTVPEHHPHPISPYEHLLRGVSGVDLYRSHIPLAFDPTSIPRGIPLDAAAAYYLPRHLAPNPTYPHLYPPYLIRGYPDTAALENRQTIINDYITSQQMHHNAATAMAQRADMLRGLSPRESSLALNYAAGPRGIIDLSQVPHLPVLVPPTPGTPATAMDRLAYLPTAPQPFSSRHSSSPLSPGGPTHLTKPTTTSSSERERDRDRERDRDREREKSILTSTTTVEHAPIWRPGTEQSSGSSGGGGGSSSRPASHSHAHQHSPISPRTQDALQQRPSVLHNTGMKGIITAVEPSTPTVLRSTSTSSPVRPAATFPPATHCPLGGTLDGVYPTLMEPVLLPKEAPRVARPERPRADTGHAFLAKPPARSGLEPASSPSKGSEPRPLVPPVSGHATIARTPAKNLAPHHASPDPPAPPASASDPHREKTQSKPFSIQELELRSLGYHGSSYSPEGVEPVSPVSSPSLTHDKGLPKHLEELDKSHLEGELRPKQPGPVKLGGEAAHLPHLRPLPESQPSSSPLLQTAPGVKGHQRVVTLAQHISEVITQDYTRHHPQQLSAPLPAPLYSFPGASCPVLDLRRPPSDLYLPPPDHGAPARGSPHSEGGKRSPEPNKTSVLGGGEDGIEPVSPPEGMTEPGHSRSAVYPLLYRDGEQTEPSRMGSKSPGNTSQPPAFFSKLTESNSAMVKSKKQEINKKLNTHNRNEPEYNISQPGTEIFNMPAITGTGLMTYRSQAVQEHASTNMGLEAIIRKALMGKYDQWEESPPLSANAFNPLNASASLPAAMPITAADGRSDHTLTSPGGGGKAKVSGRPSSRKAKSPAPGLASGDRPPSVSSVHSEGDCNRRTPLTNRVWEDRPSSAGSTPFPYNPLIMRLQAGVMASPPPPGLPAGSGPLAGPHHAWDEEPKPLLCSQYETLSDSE

In a further experiment the target is T1, Histone deacetylase 8 (Homo sapiens, UniProt Q9BY41).
T1 sequence (Q9BY41 whole entry): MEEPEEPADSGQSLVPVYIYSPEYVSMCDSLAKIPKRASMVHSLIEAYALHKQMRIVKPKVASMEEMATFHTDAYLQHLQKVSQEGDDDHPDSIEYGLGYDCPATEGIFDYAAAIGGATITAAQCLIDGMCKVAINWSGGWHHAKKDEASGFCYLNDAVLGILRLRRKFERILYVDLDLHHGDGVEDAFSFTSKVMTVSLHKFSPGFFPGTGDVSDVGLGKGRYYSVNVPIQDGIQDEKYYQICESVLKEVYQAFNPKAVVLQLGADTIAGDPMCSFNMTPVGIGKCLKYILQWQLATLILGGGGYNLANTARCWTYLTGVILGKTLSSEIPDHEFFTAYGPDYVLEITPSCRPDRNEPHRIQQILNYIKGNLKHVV
Description: Inhibition of recombinant HDAC8 (unknown origin) expressed in Escherichia coli using fluor de Lys(R) as substrate pretreated for 5 mins followed by substrate addition measured after 35 mins by fluorescence assay.

Experiment [2] concerns the target T2, Protein deacetylase HDAC6 (Homo sapiens) (UniProt Q9UBN7).
T2 sequence (whole entry): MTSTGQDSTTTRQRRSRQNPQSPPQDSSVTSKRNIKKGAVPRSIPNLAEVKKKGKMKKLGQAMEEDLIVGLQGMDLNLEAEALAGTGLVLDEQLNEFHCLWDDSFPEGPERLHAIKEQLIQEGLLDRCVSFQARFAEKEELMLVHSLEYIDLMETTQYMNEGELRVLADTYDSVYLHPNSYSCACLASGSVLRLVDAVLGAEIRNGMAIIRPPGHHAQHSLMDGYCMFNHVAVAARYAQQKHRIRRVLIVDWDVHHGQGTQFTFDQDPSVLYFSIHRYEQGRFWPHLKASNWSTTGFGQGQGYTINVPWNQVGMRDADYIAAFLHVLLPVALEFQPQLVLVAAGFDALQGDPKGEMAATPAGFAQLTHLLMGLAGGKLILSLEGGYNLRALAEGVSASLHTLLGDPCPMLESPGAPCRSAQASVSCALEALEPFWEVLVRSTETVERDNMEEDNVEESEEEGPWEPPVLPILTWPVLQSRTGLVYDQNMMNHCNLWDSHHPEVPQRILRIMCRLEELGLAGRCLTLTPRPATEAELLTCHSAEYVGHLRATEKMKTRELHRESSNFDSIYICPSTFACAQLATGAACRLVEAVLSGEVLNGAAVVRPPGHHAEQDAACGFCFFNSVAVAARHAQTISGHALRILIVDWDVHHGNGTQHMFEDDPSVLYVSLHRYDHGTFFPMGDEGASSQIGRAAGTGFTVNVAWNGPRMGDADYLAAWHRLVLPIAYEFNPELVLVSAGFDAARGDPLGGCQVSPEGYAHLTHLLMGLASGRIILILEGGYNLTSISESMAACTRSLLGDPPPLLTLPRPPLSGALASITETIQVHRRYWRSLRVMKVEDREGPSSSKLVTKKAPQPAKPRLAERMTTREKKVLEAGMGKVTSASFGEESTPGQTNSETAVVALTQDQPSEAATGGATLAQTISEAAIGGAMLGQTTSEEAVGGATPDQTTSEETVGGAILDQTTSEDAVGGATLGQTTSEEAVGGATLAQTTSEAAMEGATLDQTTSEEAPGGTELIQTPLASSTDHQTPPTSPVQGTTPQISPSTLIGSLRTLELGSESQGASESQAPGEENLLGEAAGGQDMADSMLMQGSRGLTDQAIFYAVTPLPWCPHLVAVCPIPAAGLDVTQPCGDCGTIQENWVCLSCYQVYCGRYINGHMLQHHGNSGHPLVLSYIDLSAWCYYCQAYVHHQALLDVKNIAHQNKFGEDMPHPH
Description: Inhibition of recombinant human HDAC6 at 10 uM using fluorogenic HDAC substrate 3 by fluorescence assay relative to control. In short, it runs like this:
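HDAC6 activity was measured with test compound at 10 μM and reported as percent inhibition. Values are mean ± standard deviation of at least two independent experiments, rounded to two significant figures.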

The species entered for experiment [3] is Homo sapiens. Nature of the experiment: Selectivity ratio of IC50 for recombinant full-length human C-terminal FLAG-His-tagged HDAC1 expressed in baculovirus infected Sf9 insect cells to IC50 for recombinant HDAC8 (unknown origin) expressed in Escherichia coli.
In experiment [4] the test system is SH-SY5Y. Description: Cytotoxicity against human SH-SY5Y cells expressing TP53 at 10 uM supplemented with fresh medium containing compound every 3 days measured after 72 hrs by CellTiter96 AQueous one solution cell proliferation assay. Type of experiment: functional, cell-based.
The subject of experiment [5] is SH-SY5Y. Description: Inhibition of class 1 HDAC in human SH-SY5Y cells assessed as increase in acetylation of histone H3 at 0.1 to 10 uM after 24 hrs by Western blot analysis. Type of experiment: cell-based. In short, it runs like this:
(§1)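 SH-SY5Y cells were treated with the stated concentrations for 24 h. Lysates were analysed by Western blot for acetylated histone H3 and acetylated α-tubulin.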

Experiment [6] has as its system SH-SY5Y. Nature of the experiment: Inhibition of class 2 HDAC in human SH-SY5Y cells assessed as increase in acetylation of alpha-tubulin at 0.1 to 10 uM after 24 hrs by Western blot analysis. Type of experiment: cell-based. In short, it runs like this: as §1
Experiment [7] concerns SH-SY5Y. Nature of the experiment: Cytotoxicity against human SH-SY5Y cells expressing TP53 by CellTiter96 AQueous one solution cell proliferation assay. Type of experiment: functional, cell-based.
The subject of another experiment is IMR-5. Nature of the experiment: Cytotoxicity against human IMR5 cells expressing TP53 by CellTiter96 AQueous one solution cell proliferation assay. Type of experiment: functional, cell-based.
For the next experiment, the system named is SK-N-AS. Description: Cytotoxicity against human SK-N-AS cells expressing TP53 mutation by CellTiter96 AQueous one solution cell proliferation assay. Type of experiment: functional, cell-based.
The subject of the next experiment is Kelly. Description: Cytotoxicity against human Kelly cells expressing TP53 mutation by CellTiter96 AQueous one solution cell proliferation assay. It is filed as functional, cell-based.
The test system of experiment [8] is SH-SY5Y. As to conditions: Homo sapiens, at 10 µM.
Experiment [9] deals with SH-SY5Y. As to conditions: Homo sapiens, at 10 µM. This is another data set of the same source.
The species entered for experiment [10] is Homo sapiens. Description: Selectivity ratio of IC50 for recombinant human full-length C-terminal His-tagged HDAC2 expressed in baculovirus infected Sf9 insect cells to IC50 for recombinant HDAC8 (unknown origin) expressed in Escherichia coli.
For experiment [11], the species on record is Homo sapiens. Nature of the experiment: Selectivity ratio of IC50 for recombinant human full-length C-terminal His-tagged HDAC3 (395 to 489 residues)/human NCOR2 expressed in baculovirus infected Sf9 insect cells to IC50 for recombinant HDAC8 (unknown origin) expressed in Escherichia coli.

Calls of active or inactive are those of the source. The calls are words filed in the database; no cut-off is given here.

As to `COc1ccc(C2c3ccccc3CCN2CCC(=O)NO)cc1` (stereo not given), the IC50 on Histone deacetylase 1 is 27 µM; at Histone deacetylase 2, > 100 µM; in experiment [1] it was > 100 µM; at Histone deacetylase 8 it was 0.082 µM. Moreover, the inhibition in experiment [2] was found to be 21%. Moreover, the Ratio IC50 in the experiment listed under Homo sapiens [3] is 330. The result in the experiment with SH-SY5Y [4] was Active. Moreover, the inhibition result in the experiment on SH-SY5Y [5] and in the experiment on SH-SY5Y [6] was “inactive” throughout.

For the molecule `CCOc1ccc(C2c3ccccc3CCN2CCC(=O)NO)cc1` (stereo not given), the IC50 is 24 µM on Histone deacetylase 1, 99 µM on Histone deacetylase 2, > 100 µM in experiment [1] and 0.21 µM on Histone deacetylase 8. For the same molecule, in experiment [2], the inhibition was 5.7%.

With `O=C(CN1CCc2ccccc2C1c1ccccc1)NO` (stereo not given), the IC50 was > 100 µM on Histone deacetylase 1, > 100 µM on Histone deacetylase 2, > 100 µM in experiment [1] and 19 µM on Histone deacetylase 8. Besides, the inhibition in [2] is 17%.

With `O=C(CCN1CCc2ccccc2C1c1ccc(C(F)(F)F)cc1)NO` (stereo not given), the IC50 at Histone deacetylase 1 was 18 µM; on Histone deacetylase 2, > 100 µM; in [1], 27 µM; on Histone deacetylase 8 it was 0.19 µM. In experiment [2], the inhibition came to 26%.

For the molecule `COc1ccc(Cn2ccc3ccc(C(=O)NO)cc32)cc1`, the outcome with SH-SY5Y [7], with IMR-5, in the experiment on SK-N-AS and in the experiment on Kelly was Active. The inhibition result in the experiment on SH-SY5Y [8] and in the experiment with SH-SY5Y [9] was “inactive” each time.

Take `O=C(CCN1CCc2ccccc2C1C1CCCCC1)NO` (stereo not given): the IC50 on Histone deacetylase 1 was > 100 µM; on Histone deacetylase 2, > 100 µM; in experiment [1], 75 µM; at Histone deacetylase 8 it was 6.7 µM. For the same molecule, the inhibition in [2] worked out at 32%.

`O=C(CCN(Cc1ccccc1)Cc1ccccc1)NO`: the IC50 at Histone deacetylase 1 was 33 µM; on Histone deacetylase 2, > 100 µM; in experiment [1] it was 52 µM; at Histone deacetylase 8 it was 1.4 µM. In addition, the Ratio IC50 in the experiment listed under Homo sapiens [3] is 24; in the experiment filed under Homo sapiens [10] it was > 71; in the experiment listed under Homo sapiens [11], 37.

Consider `O=C(CCCCCCN1CCc2ccccc2C1)NO`, for which the IC50 at Histone deacetylase 1 came to 0.098 µM; at Histone deacetylase 2 it was 0.33 µM; in experiment [1], 0.097 µM; on Histone deacetylase 8, 1.9 µM. The inhibition in [2] is 97%.

For the molecule `O=C(CCN1CCc2ccccc2C1)NO`, the IC50 on Histone deacetylase 1 was 57 µM; at Histone deacetylase 2, > 100 µM; in experiment [1], 98 µM; on Histone deacetylase 8, 19 µM. Besides, the inhibition in experiment [2] was 31%.

For the molecule `O=C(CCCCNCc1ccccc1)NO`, the IC50 on Histone deacetylase 1 was 14 µM; at Histone deacetylase 2, 58 µM; in [1] it was 22 µM; on Histone deacetylase 8, 10 µM.

As for `O=C(CCN1CCc2ccccc2C1c1cccc(C(F)(F)F)c1)NO` (stereo not given), the IC50 on Histone deacetylase 1 was 37 µM; on Histone deacetylase 2, > 100 µM; in experiment [1] it was > 100 µM; at Histone deacetylase 8, 0.34 µM. The inhibition in experiment [2] turned out to be 17%.

Regarding `O=C(CCCCN1CCc2ccccc2C1c1ccccc1)NO` (stereo not given), the IC50 is 0.77 µM on Histone deacetylase 1, 2.7 µM on Histone deacetylase 2, 0.81 µM in [1] and 0.044 µM at Histone deacetylase 8. For the same molecule, the inhibition in experiment [2] came out at 93%. Besides, the values for the Ratio IC50 in the experiment listed under Homo sapiens [3], in the experiment listed under Homo sapiens [10] and in the experiment filed under Homo sapiens [11] were 18, 61 and 18, respectively.

In the case of `O=C(CCNCc1ccccc1)NO`, the IC50 on Histone deacetylase 1 is 50 µM; at Histone deacetylase 2 it was > 100 µM; in [1] it was 72 µM; on Histone deacetylase 8, > 100 µM.

With `O=C(CCCCCCNCc1ccccc1)NO`, the IC50 at Histone deacetylase 1 came to 0.34 µM; at Histone deacetylase 2, 3.1 µM; in experiment [1] it was 0.43 µM; on Histone deacetylase 8 it was 1.8 µM.

On to `O=C(CCN1CCc2ccccc2C1c1ccc2ccccc2c1)NO` (stereo not given), for which the IC50 on Histone deacetylase 1 is 2.4 µM; at Histone deacetylase 2 it was 13 µM; in experiment [1], 3.4 µM; on Histone deacetylase 8 it was 0.39 µM. In addition, the inhibition in experiment [2] was 74%.

In the case of `COc1cccc(C2c3ccccc3CCN2CCC(=O)NO)c1` (stereo not given), the IC50 was 13 µM on Histone deacetylase 1, 69 µM on Histone deacetylase 2, 34 µM in experiment [1] and 0.11 µM at Histone deacetylase 8. Besides, the inhibition in experiment [2] is 27%.

For `O=C(CCCCN(Cc1ccccc1)Cc1ccccc1)NO`, the IC50 on Histone deacetylase 1 was determined as 1.8 µM; at Histone deacetylase 2 it was 5.4 µM; in experiment [1], 1.4 µM; on Histone deacetylase 8, 1.9 µM.

Regarding `O=C(CCN1CCc2ccccc2C1c1ccccc1)NO` (stereo not given), the 50% inhibitory concentration (IC50) on Histone deacetylase 1 came to 4.4 µM; on Histone deacetylase 2, 40 µM; in experiment [1], 10 µM; on Histone deacetylase 8, 0.95 µM. Moreover, the inhibition in [2] stood at 35%.

On to `CC(C)(C)c1ccc(C2c3ccccc3CCN2CCC(=O)NO)cc1` (stereo not given), for which the IC50 turned out to be 18 µM on Histone deacetylase 1, 29 µM on Histone deacetylase 2, 29 µM in experiment [1] and 0.48 µM on Histone deacetylase 8. The inhibition in experiment [2] came to 30%.

Turning to `O=C(CCCCCCN(Cc1ccccc1)Cc1ccccc1)NO`, the IC50 on Histone deacetylase 1 was determined as 1.1 µM; on Histone deacetylase 2, 2.7 µM; in experiment [1], 1.1 µM; on Histone deacetylase 8, 4 µM.
